Measured values: ChEMBL document CHEMBL5032492, “Aminoalkoxycarbonyloxymethyl Ether Prodrugs with a pH-Triggered Release Mechanism: A Case Study Improving the Solubility, Bioavailability, and Efficacy of Antimalarial 4(1H)-Quinolones with Single Dose Cures” (J Med Chem, 2021)
In brackets after ≈: the same amount, converted by molar mass. Each block holds one compound with its values, some of them ahead of it. Activity calls are given as the source filed them. The rule behind the calls is not given here.

Columns and labels:
Plasmodium falciparum [1] = assay: (§1) Antimalarial activity against chloroquine, pyrimethamine, mefloquine and atovaquone- resistant Plasmodium falciparum TM90-C2B infected in human erythrocytes assessed as reduction in parasite growth incubated for 48 hrs followed by addition of [3H]-hypoxanthine and measured after 24 hrs by Topcount liquid scintillation counting method; assay type: functional, organism-based; settings: Erythrocyte
Plasmodium falciparum [2] = assay: as §1, with “chloroquine” for “chloroquine, pyrimethamine, mefloquine”, “pyrimethamine” for “atovaquone-”, “W2” for “TM90-C2B”; assay type: functional, organism-based; settings: W2, Erythrocyte
[3] = Aqueous solubility of compound at pH 7.4; assay type: physicochemical; settings: buffer
[4] = Aqueous solubility of compound at pH 2.4; settings: buffer
[5] = AUC (0 to 24 hrs) in BALB/c mouse at 10 mg/kg, po; assay type: ADME, organism-based; parameters: time < 24 hr, route oral, dose 10 mg/kg; settings: in vivo
Method in brief: (§2)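 Single oral dose in mice, formulated in 0.5% aqueous HEC; doses of 3, 10 or 50 mg/kg. The parent 4(1H)-quinolone was quantified in plasma over time after dosing, with a lower limit of quantification of 1 nM. PK parameters were derived from the plasma concentration profiles.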

[6] = AUC (0 to 24 hrs) in BALB/c mouse at 3 mg/kg, po; assay type: ADME, organism-based; parameters: time < 24 hr, route oral, dose 3 mg/kg; settings: in vivo; method in brief: as §2
[7] = Clearance in BALB/c mouse at 3 mg/kg, po; assay type: ADME, organism-based; settings: in vivo; method in brief: as §2
Plasmodium berghei [8] = assay: (§3) In vivo antimalarial activity against blood stage Plasmodium berghei transfected with GFP infected in BALB/c mouse assessed as supression of parasitemia at 3 mg/kg, po administered as single dose on 3 days post infection and measured on day 6 by Giemsa staining based flow cytometric analysis relative to control; assay type: functional; settings: time 3 day
Method in brief: (§4)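 Female BALB/c mice, 4–6 weeks old, five per dose group, were infected intraperitoneally with 2 × 10^6 P. berghei-GFP-infected red cells. Each received one oral dose on day 3 PI in 0.5% aqueous HEC; doses ranged 0.01–10 mg/kg. Parasitemia was measured from tail blood by flow cytometry and Giemsa smears. Percent suppression on day 6 PI was calculated versus untreated infected controls, with Welch-corrected unpaired t test.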

Plasmodium berghei [9] = assay: as §3, with “at 0.3” for “at 3”; assay type: functional; settings: time 3 day; method in brief: as §4
Plasmodium berghei [10] = assay: as §3, with “at 1” for “at 3”, “day 13” for “day 6”; assay type: functional; settings: time 10 day
Method in brief: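 Female BALB/c mice, five per group, were infected with P. berghei-GFP-infected erythrocytes intraperitoneally. Each received a single oral dose of 1 mg/kg in 0.5% aqueous HEC on day 3 PI. Tail-blood parasitemia was followed by flow cytometry and Giemsa smears at 3-day intervals through day 30. Suppression on day 13 PI was calculated relative to untreated infected controls.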

Plasmodium berghei [11] = assay: as §3, with “at 0.01” for “at 3”; assay type: functional; settings: time 3 day; method in brief: as §4
[12] = Clearance in BALB/c mouse at 10 mg/kg, po; assay type: ADME, organism-based; settings: in vivo; method in brief: as §2
[13] = Solubility of the compound in 0.5% hydroxyethylcellulose
Plasmodium berghei [14] = assay: as §3, with “at 10” for “at 3”; assay type: functional; settings: time 3 day; method in brief: as §4
Plasmodium berghei [15] = assay: as §3, with “at 0.1” for “at 3”; assay type: functional; settings: time 3 day; method in brief: as §4
Plasmodium berghei [16] = assay: as §3, with “at 0.03” for “at 3”; assay type: functional; settings: time 3 day; method in brief: as §4
Plasmodium berghei [17] = assay: as §3, with “at 1” for “at 3”; assay type: functional; settings: time 3 day; method in brief: as §4
[18] = Toxicity in BALB/c mouse infected with blood stage Plasmodium berghei assessed as death at 1 mg/kg, po administered as single dose starting from day 3 post infection and measured on day 13; assay type: organism-based; settings: in vivo, 240 h, time 10 day
Method in brief: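 Female BALB/c mice (4–6 weeks, about 18 g), five per group, infected intraperitoneally with P. berghei (GFP)-parasitized erythrocytes. Given one oral dose on day 3 PI in 0.5% aqueous HEC, freshly solubilized about 1 min before dosing. Tail-vein parasitemia read by flow cytometry and Giemsa smears every third day through day 30. Untreated animals served as controls.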

Plasmodium berghei [19] = assay: as §3, with “at 50” for “at 3”, “administered once daily starting from day” for “administered as single dose on”, “3 to 5” for “3 days”, “measured at” for “measured on”; assay type: functional
Method in brief: (§5)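 Female BALB/c mice, 4–6 weeks old, five per group, were infected intraperitoneally with 2 × 10^6 P. berghei-GFP-infected red cells. Oral doses of 10 or 50 mg/kg in 0.5% aqueous HEC were given once daily on days 3–5 PI; prodrugs were suspended about 1 min before dosing. Parasitemia was measured by flow cytometry and Giemsa smears. Day-6 percent suppression was calculated versus untreated controls, with Welch-corrected t test.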

Plasmodium berghei [20] = assay: as §3, with “at 10” for “at 3”, “administered once daily starting from day” for “administered as single dose on”, “3 to 5” for “3 days”, “measured at” for “measured on”; assay type: functional; method in brief: as §5
Plasmodium berghei [21] = assay: In vivo antimalarial activity against Plasmodium berghei at 20 mg/kg, po administered as single dose in presence of ferroquine; assay type: functional, organism-based

SMILES: CCC(=O)Oc1c(-c2ccccc2C)c(C)nc2cc(OC)c(Cl)cc12
EC50 (Plasmodium falciparum [1]): 63.1 nM | EC50 (Plasmodium falciparum [2]): 63.1 nM

solubility [3]: 95 µM (≈ 22.4 µg/mL) | solubility [4]: 100 µM (≈ 23.6 µg/mL)
SMILES: NC(=O)N1c2ccccc2C=Cc2ccccc21 [CARBAMAZEPINE]

SMILES: CNCCCOC(=O)OCOc1c(-c2ccc(Oc3ccc(OC(F)(F)F)cc3)cc2F)c(C)nc2cc(OC)c(Cl)cc12.Cl
AUC [5]: 10269 µmol·min/L | AUC [6]: 4818 µmol·min/L | clearance [7]: 0.9 mL/min/kg | Activity (Plasmodium berghei [8]): >99% | Activity (Plasmodium berghei [9]): 57% | Activity (Plasmodium berghei [10]): 90% | Activity (Plasmodium berghei [11]): <1% | clearance [12]: 1.4 mL/min/kg | solubility [13]: > 5500 µM | Activity (Plasmodium berghei [14]): >99% | Activity (Plasmodium berghei [15]): <1% | Activity (Plasmodium berghei [16]): <1% | Activity (Plasmodium berghei [17]): 97% | Activity [18]: Non-Toxic

SMILES: CCOC(=O)Oc1c(-c2ccccc2C)c(C)nc2cc(OC)c(Cl)cc12
EC50 (Plasmodium falciparum [1]): 126 nM | EC50 (Plasmodium falciparum [2]): 170 nM | solubility [3]: < 1 µM

SMILES: CCN(CC)C(=O)Oc1c(-c2ccccc2C)c(C)nc2cc(OC)c(Cl)cc12
EC50 (Plasmodium falciparum [1]): > 3550 nM | EC50 (Plasmodium falciparum [2]): > 2290 nM | solubility [3]: < 1 µM

SMILES: CNCCOC(=O)OCOc1c(-c2ccccc2C)c(C)nc2cc(OC)c(Cl)cc12.Cl
EC50 (Plasmodium falciparum [1]): 107 nM | EC50 (Plasmodium falciparum [2]): 219 nM | Activity (Plasmodium berghei [19]): 46% | Activity (Plasmodium berghei [20]): 71% | solubility [13]: > 21000 µM | solubility [4]: > 100 µM

SMILES: c1cc([C@H]2CC[C@]3(CC2)OOC2(O3)C3CC4CC(C3)CC2C4)ccc1OCCN1CCOCC1 (some centres undefined)
Activity (Plasmodium berghei [21]): Active

SMILES: CN1CCCOC1=O
EC50 (Plasmodium falciparum [2]): > 8320 nM

SMILES: COc1cc2nc(C)c(-c3ccccc3C)c(OC(=O)N3CCCC3)c2cc1Cl
EC50 (Plasmodium falciparum [1]): > 3550 nM | EC50 (Plasmodium falciparum [2]): > 2290 nM
